Data on two molecules can be found in ChEMBL document CHEMBL1155286, “Second generation of 2H-benzimidazole 1,3-dioxide derivatives as anti-trypanosomatid agents: synthesis, biological evaluation, and mode of action studies” (Eur J Med Chem, 2009).

Series [1] deals with Trypanosoma cruzi. Kind of series: Antitrypanosomal activity against Trypanosoma cruzi CL Brener trypomastigotes infected in Vero cells assessed as parasite lysis at 25 uM after 19 hrs relative to untreated control. Type of series: functional. The essentials:
(§1)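 Cell-culture trypomastigotes released from infected Vero cells (37 °C, 5% CO2, 5–7 days), collected by centrifugation and allowed 4 h at 37 °C to swim off. Supernatant parasites exposed to 10.0–50.0 μM for 2–26 h; lysis counted in a Neubauer chamber relative to untreated parasites; three independent experiments.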

Series [2] deals with Trypanosoma cruzi. Kind of series: Antitrypanosomal activity against Trypanosoma cruzi CL Brener trypomastigotes infected in Vero cells assessed as parasite lysis at 50 uM after 2 hrs relative to untreated control. The series is classed as functional. The essentials: as §1
Series [3] concerns Trypanosoma cruzi. Kind of series: Antitrypanosomal activity against Trypanosoma cruzi CL Brener trypomastigotes infected in Vero cells assessed as parasite lysis at 50 uM after 19 hrs relative to untreated control. The series is classed as functional. A digest of the protocol:
as §1

Series [4] has as its system Trypanosoma cruzi. Kind of series: Antitrypanosomal activity against Trypanosoma cruzi CL Brener epimastigotes after 5 days by MTT assay. Type of series: functional. The settings on record: 120 h, read-out: ID50. A digest of the protocol:
(§2)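 Epimastigotes (T. cruzi strains, BHI-Tryptose + 5% FBS, 28 °C) or L. braziliensis LTB300 promastigotes (axenic RPMI + 5% FBS, 28 °C) from exponential culture in 24-well plates; compounds from DMSO stock added for 5 days. Washed in PBS, 0.4 mg/mL MTT at 37 °C for 3 h, formazan dissolved in DMSO, OD595 read. Triplicate per concentration, six growth controls; 1.0–50.0 μM dose-response, ID50 = concentration reducing absorbance ratio to 50%; three independent experiments.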

Series [5] relates to Trypanosoma cruzi. The series is described as follows: Antitrypanosomal activity against Trypanosoma cruzi Y epimastigotes after 5 days by MTT assay. The settings on record: 120 h, read-out: ID50. The series is classed as functional. A digest of the protocol: as §2
Series [6] deals with Leishmania braziliensis. The series is described as follows: Antiparasitic activity against Leishmania braziliensis MHOM/BR/00/LTB300 after 5 days by MTT assay. The series is classed as functional. The settings on record: MHOM/BR/00/LTB300, 120 h, read-out: ID50. A digest of the protocol:
as §2

Series [7] has as its system Trypanosoma cruzi. Kind of series: Antitrypanosomal activity against Trypanosoma cruzi Colombiana assessed as parasitic cytotoxicity at 25 uM after 5 days by MTT assay. The series is classed as functional. The essentials: (§3)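 Single 25 μM dose for 5 days on exponential-phase epimastigotes in BHI-Tryptose + 5% FBS, 24-well plates; MTT 0.4 mg/mL, 3 h at 37 °C after PBS wash, formazan in DMSO, OD595. PCyt = [[…] (ODd − ODdm)/(ODc − ODcm)] × 100 with medium-only blanks, compound-in-medium blanks and growth controls; three independent experiments.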

In series [8] the test system is Trypanosoma cruzi. Kind of series: Reduction of end products excretion levels in Trypanosoma cruzi Y epimastigotes after 2 days by [1H]NMR method. The series is classed as functional, organism-based. The essentials:
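Y-strain epimastigotes treated 2 days with 5 μM compound; culture centrifuged 1500 g, 10 min, 4 °C, parasite-free supernatant stored at −20 °C. Supernatant plus DMF internal standard and D2O run by 1H NMR with water suppression; metabolite peaks confirmed by spiking and standards, compared to untreated and parasite-free medium.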

In series [9] the test system is Trypanosoma cruzi. Kind of series: Antitrypanosomal activity against Trypanosoma cruzi CL Brener epimastigotes assessed as parasitic cytotoxicity at 25 uM after 5 days by MTT assay. Type of series: functional. The essentials:
as §3

In series [10] the test system is Trypanosoma cruzi. Kind of series: Antitrypanosomal activity against Trypanosoma cruzi Tulahuen 2 epimastigotes assessed as inhibition of parasite growth after 5 days. The settings on record: Trypanosoma cruzi, Tulahuen 2, 120 h; read-out: ID50 (the source's name). Type of series: functional. The essentials: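 Stationary-phase (10-day) Tulahuen 2 epimastigotes inoculated at 1×10^6 cells/mL in BHI-Tryptose + 5% FBS, 28 °C, drug added from DMSO stock (final DMSO ≤0.4%; control 0.4% DMSO). Growth followed as A600; inhibition from day-5 vs day-0 absorbance relative to control. ID50 = concentration reducing absorbance ratio to 50%; three independent experiments.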

The test system of series [11] is Trypanosoma cruzi. The series is described as follows: Antitrypanosomal activity against Trypanosoma cruzi CL Brener trypomastigotes infected in Vero cells assessed as parasite lysis at 5 uM after 22 hrs relative to untreated control. The series is classed as functional.
Series [12] relates to Trypanosoma cruzi. The series is described as follows: Antitrypanosomal activity against Trypanosoma cruzi CL Brener trypomastigotes infected in Vero cells assessed as parasite lysis at 10 uM after 2 hrs relative to untreated control. Type of series: functional. The essentials:
as §1

Series [13] relates to Trypanosoma cruzi. The series is described as follows: Antitrypanosomal activity against Trypanosoma cruzi CL Brener trypomastigotes infected in Vero cells assessed as parasite lysis at 10 uM after 3 hrs relative to untreated control. The series is classed as functional. The essentials: as §1
The subject of series [14] is Trypanosoma cruzi. Kind of series: Antitrypanosomal activity against Trypanosoma cruzi CL Brener trypomastigotes infected in Vero cells assessed as parasite lysis at 10 uM after 22 hrs relative to untreated control. Type of series: functional. The essentials:
as §1

Series [15] deals with Trypanosoma cruzi. The series is described as follows: Antitrypanosomal activity against Trypanosoma cruzi CL Brener trypomastigotes infected in Vero cells assessed as parasite lysis at 10 uM after 26 hrs relative to untreated control. The series is classed as functional. A digest of the protocol:
as §1

Another series relates to J774. Kind of series: Cytotoxicity against mouse J774 cells at 100 uM relative to 5-((hydroxyimino)methyl)-2,2-dimethyl-2H-benzo[d]imidazole 1,3-dioxide. Type of series: cell-based. The settings on record: j774, 100 µM.
Series [16] is described as follows: Cytotoxicity against mouse J774 cells. Type of series: cell-based. The settings on record: read-out: ID50 (the source's name).
Series [17] can be described thus: Selective index, ratio of ID50 for mouse J774 cells to ID50 for Trypanosoma cruzi Tulahuen 2.
The nature of series [18]: Selective index, ratio of ID50 for mouse J774 cells to ID50 for Leishmania braziliensis LTB300.
The subject of series [19] is Trypanosoma cruzi. Kind of series: Inhibition of Mitochondrial dehydrogenase in Trypanosoma cruzi Y epimastigotes at 20 uM after 30 to 240 mins by MTT dye reduction assay in relative to control. The essentials: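 Y-strain epimastigotes, 10^6 per well in 500 µL, 20 μM compound, 28 °C for 30–240 min with time-matched untreated controls. MTT (50 µL of 5 mg/mL) added for 4 h more, stopped with acidic isopropanol, A570 read; activity expressed as % of untreated parasites.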

The subject of series [20] is Leishmania braziliensis. Kind of series: Inhibition of Mitochondrial dehydrogenase in Leishmania braziliensis MHOM/BR/00/LTB300 at 20 uM after 30 to 240 mins by MTT dye reduction assay in relative to control.
The subject of series [21] is Trypanosoma cruzi. Kind of series: Decrease of glucose uptake in Trypanosoma cruzi Y epimastigotes after 4 hrs relative to control. Type of series: functional, organism-based. The essentials: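 Y-strain epimastigotes (80×10^6/mL) washed and resuspended in PBS with 1 mM glucose, exposed 4 h to 20 μM compound from DMSO. Parasite-free supernatant refluxed 1 h with Benedict's reagent; remaining glucose quantified at 700 nm against a calibration curve.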

The subject of series [22] is Trypanosoma cruzi. The series is described as follows: Trypanocidal activity against Trypanosoma cruzi CL Brener amastigotes infected in Vero cells assessed as parasite infection at 5 uM after 72 hrs. Type of series: functional. The essentials:
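Vero cells (4×10^7/L) on coverslips in modified Eagle's medium + 3% FBS, 37 °C; after 24 h infected with trypomastigotes (5×10^9/L) ± compound. Non-internalized parasites removed at 24 h, fresh medium ± compound, 72 h further incubation; May-Grünwald-Giemsa stain, 500 cells scored for % infected and amastigotes per cell; endocytic index = product of the two.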

The test system of series [23] is Trypanosoma cruzi. The series is described as follows: Trypanocidal activity against Trypanosoma cruzi CL Brener amastigotes infected in Vero cells assessed as parasite infection at 2.5 uM after 72 hrs.

Each structure is given as a SMILES string. Activity calls are given as the source filed them. The rule behind the calls is not given here.

With `CC1(C)[N+]([O-])=c2ccc(/C=C/c3ccccc3)cc2=[N+]1[O-]`, the Activity came to 64% in the series with Trypanosoma cruzi [1]; 32% in the series with Trypanosoma cruzi [2]; 100% in the series on Trypanosoma cruzi [3]; 92.3% in the series with Trypanosoma cruzi [7]; 78.4% in the series on Trypanosoma cruzi [9]; 31% with Trypanosoma cruzi [11]. The Activity in the series with Trypanosoma cruzi [12] worked out at 3%; in the series on Trypanosoma cruzi [13], 32%; in the series with Trypanosoma cruzi [14] it was 84%; in the series with Trypanosoma cruzi [15], 100%. In addition, the IC50 was 8.5 µM in the series on Trypanosoma cruzi [4], 6 µM in the series with Trypanosoma cruzi [5], 3.5 µM in the series on Leishmania braziliensis [6] and 3.4 µM in the series with Trypanosoma cruzi [10]. In addition, the result in the series on Trypanosoma cruzi [8] was Active.
Turning to `Cc1ccc2c(c1)=[N+]([O-])C1(CCCC1)[N+]=2[O-]`, the Activity in the series on Trypanosoma cruzi [1] amounted to 24%; in the series on Trypanosoma cruzi [3], 52%; in the series with J774, 1.22%; in the series with Trypanosoma cruzi [22] it was 14.7%; with Trypanosoma cruzi [7], 59.3%; in the series on Trypanosoma cruzi [9], 56.5%. Besides, the Activity in the series with Trypanosoma cruzi [12] was found to be 1%; in the series with Trypanosoma cruzi [13], 39%; in the series on Trypanosoma cruzi [14], 25%; in the series with Trypanosoma cruzi [15] it was 24%; with Trypanosoma cruzi [23] it was 34.8%. In series [16], the CC50 turned out to be 63 µM. The Ratio in series [17] amounted to 8; in series [18], 7.1. Further, the results for the IC50 in the series with Trypanosoma cruzi [5], in the series with Leishmania braziliensis [6] and in the series on Trypanosoma cruzi [10] were 15.8 µM, 8.9 µM and 7.9 µM, respectively. Moreover, the outcome in the series on Trypanosoma cruzi [19] was inactive. Also, the result with Leishmania braziliensis [20], in the series with Trypanosoma cruzi [21] and in the series with Trypanosoma cruzi [8] was Active.
